From ChEMBL document CHEMBL4513216, “Probing the Open Global Health Chemical Diversity Library for Multistage-Active Starting Points for Next-Generation Antimalarials” (ACS Infect Dis, 2020)

Test: Toxicity liver stage against HepG2, at 10uM
Format: cell-based
Set-up: test concentration 10 uM, cell line HepG2-A16-CD81EGFP
Conditions: human, HepG2-A16-CD81EGFP cells; read-out: INHIBITION
Procedure, shortened: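 Uninfected HepG2-A16-CD81EGFP cells, 3 × 10^3 per well, 1536-well, plated on prespotted compound at 10 μM final, parasite-free screening media added to match infected plates; puromycin 10 μM positive, DMSO 0.5% negative; run in parallel with 48 h PbLuc assay at 37 °C, 5% CO2; viability by CellTiter-Glo luminescence, normalized to controls.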

| Compound | cytotoxicity at 10 µM [%] |
| --- | --- |
| COc1nonc1NCn1nc(C)cc1C | -15 |
| Cc1cc2nc(CO[C@H]3CN(C4CCCCC4)C[C@H]3F)[nH]c2cc1C | -17.5 |
| Cc1ccccc1NC(=O)Nc1cc(N2CCCC2)ncn1 | -7.73 |
| CN(C)S(=O)(=O)N1CCC(Oc2cccnn2)CC1 | 3.05 |
| O=C(C1CN(CC2CC2)CC12CCOCC2)N1CCCC1 (centres undefined) | 7.28 |
| COC1COC2(CCN(C(=O)c3cocn3)CC2)C1 (centres undefined) | 9.64 |
| CN1CCN(C(=O)[C@H]2C[C@H]3[C@H](CCN3Cc3nccs3)O2)CC1 | 1.73 |
| CC(C)C(=O)N1CCN(C(=O)N(C)C)CC2(CC(=O)N(C)C2)C1 (centres undefined) | -21 |
| CNc1oc(-c2cc(S(=O)(=O)N3CCCCCC3)c(C)o2)nc1C#N | -5.28 |
| Cc1nn(CC(=O)O)c2nccc(-c3ccc(F)cc3)c12 | -4.17 |
| COc1c(C2SCC(=O)Nc3[nH]ncc32)cc2c(c1OC)OCO2 (centres undefined) | 0.219 |
| Cc1ccnc(NC(=O)c2cccc(OCc3nnnn3C)c2)c1 | -0.319 |
| Cn1cccc1C(=O)NCc1ccnc(C2CCCOC2)n1 (centres undefined) | 3.41 |
| Cn1cc(CN2CCC(c3cc(CCO)[nH]n3)C2)cn1 (centres undefined) | 3.19 |
| CC1(C(=O)N2CCOCC2)CN(Cc2c[nH]cn2)CCO1 (centres undefined) | -4.61 |
| O[C@@H]1CN(Cc2ccncc2)C[C@H]1Oc1ccccc1 | -1.44 |
| O=C(Cn1c(=O)n(Cc2ccco2)c2ncccc21)NC1CC1 | -6.33 |
| COc1ncc(C2(O)CCN(Cc3cc(F)cc(F)c3)CC2)c(OC)n1 | 0.331 |
| O=C(N[C@@H]1CN(Cc2ccc3cc[nH]c3c2)C[C@H]1O)c1cnccn1 | -8.22 |
| Cc1cc(C2CCCN2C(=O)c2ccc(OCC(N)=O)cc2)no1 (centres undefined) | -43.9 |
| COCc1c(Br)cccc1NC(=O)CC(F)(F)F | 2.38 |
| Cn1cc(S(=O)(=O)Nc2ccc3[nH]c(C4CCC4)nc3c2)cn1 | -8.36 |

| Compound | cytotoxicity at 10 µM [%] |
| --- | --- |
| Cc1noc(C2CCCN(C(=O)c3cccc(Cl)c3)C2)n1 (centres undefined) | -1.58 |
| O=C(NC1CCN(CC2CCCC2)C1)N1CCC(OCC2CC2)CC1 (centres undefined) | 9.86 |
| CCc1noc(CNc2cc3c(cc2Cl)OCCO3)n1 | -0.18 |
| Cn1cnc(S(=O)(=O)N2CCCc3cccc(F)c32)c1Cl | -4.63 |
| CC(=O)Nc1ccc(CNCC(O)c2ccccc2)cc1 (centres undefined) | -10.1 |
| COc1ccc2c(c1)CCCN(CC(=O)NCC1CCCO1)C2 (centres undefined) | -12 |
| CCc1ccc(CNC(=O)Nc2cc(C)on2)s1 | -11.6 |
| O=C(CN1CCc2cncnc2C1)N1CCc2sccc2C1 | 11.9 |
| O=C(NC1CCN(c2ncccn2)CC1)c1sccc1C1CC1 | -5.75 |
| Cc1ccc(S(=O)(=O)NCCc2cccnc2)cc1C | 0.645 |
| COCCN(Cc1ccc(F)cc1Cl)C(=O)c1csnn1 | 11.6 |
| N#CCc1ccc(NC(=O)CNc2ccc(Br)cc2F)cc1 | 0.997 |
| CN(CCn1cccn1)C1CCCN(Cc2noc(C3CC3)n2)C1 (centres undefined) | 15 |
| O=C(CCc1ccncc1)Nc1ccc(OCC2CC2)cc1 | -2.56 |
| COc1cc2c(cc1OC)S(=O)(=O)N(Cc1ccccc1C)C2=O | 10.3 |
| CC1C(=O)Nc2cccnc2N1S(=O)(=O)c1cc(F)cc(F)c1 (centres undefined) | -5.26 |
| COc1ccc(Cl)cc1CNC(=O)CN1CCC2(CCOC2)C1 (centres undefined) | -61.7 |
| Cc1ccc(C2CCCCCN2CCNS(C)(=O)=O)o1 (centres undefined) | 0.395 |
| CCN(C)S(=O)(=O)NCC(O)c1cc2ccccc2s1 (centres undefined) | -8.26 |
| CN1CCN(C(=O)Cc2ccc(S(=O)(=O)C(F)F)cc2)CC1 | 12 |
| O=C(CCN1CCC(c2cc3ccccc3[nH]2)CC1)N1CCOCC1 | -3.81 |
| CC(C)(C)c1cnc(CN2CCC(NC(=O)Nc3ccccc3)CC2)o1 | -12.3 |

| Compound | cytotoxicity at 10 µM [%] |
| --- | --- |
| O=C(O)c1ccc(CCNC(=O)C2(O)Cc3ccccc3C2)cc1 | 3.69 |
| CN(C)C(=O)NCC1CC2(CO1)CN(c1nncs1)C2 (centres undefined) | -96.3 |
| O=C(CC(F)(F)F)N1CCC2(CCCN(c3nncs3)C2)C1 (centres undefined) | -105 |
| Cn1cnc(-c2nc(C(=O)NCCN3CCCC3)c3ccccn23)c1 | -109 |
| CN1CCCCC1C(=O)N1CCN(c2ccccc2C#N)CC1 (centres undefined) | -6.85 |
| CCN(Cc1c(F)cccc1Cl)c1cc(C2CCNCC2)nc(C)n1 | 5.16 |
| Cc1cnc(CNc2ncc(C)c(-c3cnn(C)c3)n2)cn1 | 7.86 |
| CCOc1cc2c(cc1CN1CCC3(CC1)CNC(=O)C3)CCC2 | -2.04 |
| CCc1ccc(CN2CCN(CCOC)[C@@H]3CS(=O)(=O)C[C@@H]32)cc1 | -5.72 |
| CSCC(=O)N[C@H]1CN(Cc2c(C)noc2C)C[C@@H]1C(C)C | 5.4 |
| Cc1nc(C(C)NC(=O)c2cn(Cc3ccc(Cl)cc3)nn2)n[nH]1 (centres undefined) | 10.2 |
| COc1cccc(CN(C)Cc2[nH]c3ccccc3c2C)c1O | 3.38 |
| COC[C@]1(O)CCN(C2CCN(c3ccc(F)c(F)c3)CC2)CC1(C)C | -3.85 |
| Cc1ccccc1OCC(O)C(=O)N1CCC2(CC1)CN(C)C(=O)O2 (centres undefined) | -47.6 |
| CCCn1cc(C(=O)NC2CCN(CC(=O)NC3CC3)CC2)c(C)n1 | 2.29 |
| Cc1nsc(NC(=O)NC2CCCN(C)C2)n1 (centres undefined) | -17.1 |
| O=C(NCCc1ccc(Cl)cc1)c1coc(CN2CCOCC2)c1 | 0.383 |
| CCN1CCC(CC(=O)NC[C@H]2CCc3ccccc3O2)CC1 | -28.4 |
| Cc1nnc(CNC(=O)[C@@H]2C[C@H](NC(=O)C(C)(C)C)CN2C)[nH]1 | 1.76 |
| Cc1ccc(C)c(-n2cc(CN3CC[C@@H](O)C3)c(-c3ccccc3)n2)c1 | -6.77 |
| CN(Cc1ccsc1)C(=O)c1n[nH]c(N)c1-c1ccccc1 | -6.27 |
| CCN1CCC(N2C[C@@H](C(=O)O)[C@H](c3cccc(OC)c3)C2)CC1 | -2.85 |

| Compound | cytotoxicity at 10 µM [%] |
| --- | --- |
| COc1ccc(CN2CCN(CC3CC3)[C@@H]3CS(=O)(=O)C[C@@H]32)cc1C | -1.95 |
| COCc1noc(CN2C[C@H](NS(C)(=O)=O)[C@@H](C3CC3)C2)n1 | 1.67 |
| CN(Cc1cc[nH]n1)C(=O)c1cn(Cc2ccccc2Cl)nn1 | 7.59 |
| CCC[C@@H]1CN(Cc2cc(OC)c3c(c2)OCO3)C[C@H]1C(=O)O | -0.778 |
| COCC(=O)N1CCCC(C(=O)N(C)CCCc2cnn(C)c2)C1 (centres undefined) | -137 |
| O=C(c1ccnc(-n2cnnc2)c1)N1CCCC2(CCOC2)C1 (centres undefined) | -15.1 |
| COc1ccc(-c2n[nH]cc2CN(C)CCc2scnc2C)c(F)c1 | 3.06 |
| COC(=O)N1CCC2(CC1)CC(c1ccccc1)CN(C)C2 (centres undefined) | 2.09 |
| O=C1CCC(=O)N1c1nn(Cc2ccc(F)cc2)cc1Cl | -13.2 |
| O=C(Cc1ccsc1)N1CCC(n2nc(-c3ccco3)ccc2=O)CC1 | -8.98 |
| O=C(Nc1cccc(CNCc2cccnc2)c1)C1CCCC1 | -9.27 |
| CCN1CCN(C(=O)c2ccc(Cn3ccccc3=O)o2)CC1 | -9.39 |
| Cc1nccn1C1CCCN(C(=O)COC2CCCC2)C1 (centres undefined) | -10.5 |
| O=C(COCC(F)(F)F)N1CCCC(n2cccn2)C1 (centres undefined) | -6.28 |
| O=C(c1cccc2c1OCCO2)N1CCCC1Cn1cccn1 (centres undefined) | -10.7 |
| COC(=O)c1cccn1C1CCN(C(=O)c2cc(F)ccc2F)CC1 | -9.62 |
| Cc1ccc(N(C)C2CCN(C(=O)c3ccsc3)CC2)nn1 | -12.1 |
| Cc1cnc2c(S(=O)(=O)NCC3CCS(=O)(=O)C3)cccc2c1 (centres undefined) | -7.52 |
| Cc1cc(C)n(CC2CCCN2CCc2ccncc2)n1 (centres undefined) | -15.5 |
| CC(C)c1nn(C)c(N(C)C)c1CNCc1ccccc1CN(C)C | 1.53 |
| CN(C)C(=O)CN1CCN(C(=O)Cc2csc(-c3ncccn3)n2)CC1 | -8.52 |
| O=C1C(NS(=O)(=O)c2cc(F)cc(F)c2)CCN1Cc1ccccc1 (centres undefined) | -10 |

| Compound | cytotoxicity at 10 µM [%] |
| --- | --- |
| CCCNC(=O)C1CCN(Cc2csc(C(C)(C)C)n2)CC1 | -9.11 |
| CS(=O)(=O)c1ccc(CNC2CCCN(c3cccnn3)C2)cc1 (centres undefined) | 1.3 |
| OCC1CCCN1c1cc(N2CCC(OC3CCCC3)CC2)ncn1 (centres undefined) | -2.43 |
| CCN1CCN(C)C(=O)C12CCN(Cc1cccc(C)c1)CC2 | -2.95 |
| CN(C)CCOCC1CN(C(=O)c2ccnnc2)Cc2ccnn2C1 (centres undefined) | 7.89 |
| CN(C)C(=O)CO[C@H]1CN(Cc2ccoc2)[C@@H]2COC[C@H]12 | 6.17 |
| Cc1nc(C)c(C(=O)N2CCc3nc4c(C)csc4c(=O)n3CC2)s1 | 4.11 |
| COCCN1CCN(C)C2(CCN(C(=O)c3ccnnc3)CC2)C1=O | 11.6 |
| O=C1[C@H]2CN(CC3CC3)C[C@H]2CN1Cc1cccc(F)c1 | 5.56 |
| COCCN1CCO[C@@H]2CN(S(=O)(=O)c3cccnc3)C[C@@H]2C1 | 16.3 |
| CC(C)C(=O)N1CCCC(c2cc(C(F)F)n3ncnc3n2)C1 (centres undefined) | 1.18 |
| COCCN1CCC2(CC1)CN(C(=O)c1ccccc1)CCO2 | 1.61 |
| CC(=O)N1CCC2(CN(CC3CCCC3)C2)C1 | 2.05 |
| O=C(c1cnccn1)N1CCOC2(CCCN(c3ncccc3F)C2)C1 (centres undefined) | 0.199 |
| CCN1CC(=O)NCC12CCN(C(=O)c1ccno1)C2 (centres undefined) | -2.75 |
| CC(=O)N1CCO[C@@H]2CN(Cc3cccc(Cl)c3)C[C@@H]2C1 | -104 |
| O=C(NCCCN1CCOCC1)c1ccn(-c2ccc3ccccn23)n1 | 5.17 |
| O=C(CO)N1CCOC2(CCCN(c3ncc(F)cn3)C2)C1 (centres undefined) | 12.4 |
| CN(C)CCn1c2c(ccc1=O)CC(NC(=O)NC1CCCC1)CC2 (centres undefined) | -0.913 |
| CC(C)Cc1cc(CN2C[C@@H]3CC[C@H]2CN(Cc2cscn2)C3)n[nH]1 | -2.03 |
| Oc1cccc(CN2C[C@@H]3CC[C@H]2CN(Cc2ccc(F)cc2)C3)c1 | -135 |
